Laboratory results published in ChEMBL document CHEMBL4304739, “Discovery of 3-(Indol-5-yl)-indazole Derivatives as Novel Myeloid Differentiation Protein 2/Toll-like Receptor 4 Antagonists for Treatment of Acute Lung Injury” (J Med Chem, 2019).
Calls of active or inactive are those of the source. No cut-off for these calls is given here.

How the values were obtained:
Peritoneal macrophage = assay: Cytotoxicity against ICR mouse peritoneal macrophages assessed as reduction in cell viability at 10 uM measured after 24 hrs by MTT assay; assay type: cell-based
In short: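 Peritoneal macrophages from ICR mice, 2.0×10^4 cells/well in DMEM with 10% FBS. Cells exposed to compound for 24 h, then MTT (5 mg/ml in 0.9% NaCl) added for 4 h at 37 °C in 5% CO2. Absorbance read at 490 nm; final DMSO 0.1%.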

Mus musculus [1] = assay: Antiinflammatory activity in LPS-induced C57BL/6 mouse model of acute lung injury assessed as reduction in lung injury score at 10 mg/kg, iv pretreated for 15 mins followed by LPS stimulation and measured after 6 hrs; assay type: functional, organism-based
In short: (§1)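 Male C57BL/6 mice (18−22 g; n=8 per group). Compound in 0.1% CMC-Na given by tail vein injection 15 min before intraperitoneal LPS (20 mg/kg); controls received saline. Mice were sacrificed 6 h after LPS, and serum and lung tissue were collected.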

Mus musculus [2] = assay: Antiinflammatory activity in LPS-induced C57BL/6 mouse model of acute lung injury assessed as reduction in F4/80 positive macrophage at 10 mg/kg, iv pretreated for 15 mins followed by LPS stimulation and measured after 6 hrs by ABC/hematoxylin staining-based immunohistochemistry analysis; assay type: functional, organism-based; in short: as §1
[3] = molecular target: T1, Toll-like receptor 4/Ly96 (Mus musculus, UniProt Q9JHF9+Q9QUK6); assay: Inhibition of MD2-TLR4 protein-protein interaction in ICR mouse peritoneal macrophages assessed as reduction in LPS-induced TNFalpha production preincubated for 2 hrs followed by LPS-stimulation and measured after 22 hrs by ELISA
T1 sequence (Q9QUK6 whole entry): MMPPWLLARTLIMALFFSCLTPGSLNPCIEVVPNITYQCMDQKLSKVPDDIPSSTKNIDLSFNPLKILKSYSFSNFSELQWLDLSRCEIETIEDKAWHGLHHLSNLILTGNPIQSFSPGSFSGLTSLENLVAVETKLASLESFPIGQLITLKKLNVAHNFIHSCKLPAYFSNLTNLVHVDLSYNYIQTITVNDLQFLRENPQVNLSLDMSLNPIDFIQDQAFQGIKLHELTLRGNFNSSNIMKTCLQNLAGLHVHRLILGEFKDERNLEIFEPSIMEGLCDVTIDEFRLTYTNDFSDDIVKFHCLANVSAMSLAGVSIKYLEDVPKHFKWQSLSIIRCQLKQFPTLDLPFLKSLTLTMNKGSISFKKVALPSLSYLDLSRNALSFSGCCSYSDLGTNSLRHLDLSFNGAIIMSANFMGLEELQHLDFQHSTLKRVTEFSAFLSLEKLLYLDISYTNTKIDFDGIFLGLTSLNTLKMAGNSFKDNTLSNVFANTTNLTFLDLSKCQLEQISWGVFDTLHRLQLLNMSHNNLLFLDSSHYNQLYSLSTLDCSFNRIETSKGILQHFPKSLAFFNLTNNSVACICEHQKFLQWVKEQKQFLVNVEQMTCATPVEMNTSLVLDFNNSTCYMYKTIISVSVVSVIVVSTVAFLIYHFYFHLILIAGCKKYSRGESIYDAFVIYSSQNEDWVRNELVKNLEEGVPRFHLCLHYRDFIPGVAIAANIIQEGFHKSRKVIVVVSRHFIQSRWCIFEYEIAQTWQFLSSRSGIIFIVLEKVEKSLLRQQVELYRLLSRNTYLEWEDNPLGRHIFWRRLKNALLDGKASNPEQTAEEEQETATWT
T1 sequence (Q9JHF9 whole entry): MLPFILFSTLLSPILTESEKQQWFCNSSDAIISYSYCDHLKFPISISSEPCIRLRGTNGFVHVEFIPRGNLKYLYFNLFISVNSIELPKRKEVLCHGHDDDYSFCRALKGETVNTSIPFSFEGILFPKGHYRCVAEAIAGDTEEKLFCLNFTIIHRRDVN

[4] = molecular target: T1, Toll-like receptor 4/Ly96; assay: Inhibition of MD2-TLR4 protein-protein interaction in ICR mouse peritoneal macrophages assessed as reduction in LPS-induced IL-6 production preincubated for 2 hrs followed by LPS-stimulation and measured after 22 hrs by ELISA

Which Activity (Peritoneal macrophage) does the source give for `Cc1cccc(C(=O)Nc2ccc3[nH]nc(-c4ccc5c(ccn5CCO)c4)c3c2)n1` here?
The Activity was “Non-Toxic”.

How did the Activity (Peritoneal macrophage) turn out when `O=C(Nc1ccc2[nH]nc(-c3ccc4c(ccn4CCO)c3)c2c1)c1ccc(F)cc1` was run?
The Activity was “Non-Toxic”.

For `O=C(Nc1ccc2[nH]nc(-c3ccc4c(ccn4CCO)c3)c2c1)c1cccc(Cl)c1`, which Activity (Peritoneal macrophage) is on record?
The Activity was “Non-Toxic”.

With `COc1cc(OC)cc(C(=O)Nc2ccc3[nH]nc(-c4ccc5c(ccn5CCO)c4)c3c2)c1` as the compound, how does the Activity (Peritoneal macrophage) read?
Its Activity is “Non-Toxic”.

`O=C(/C=C/c1ccccc1)Nc1ccc2[nH]nc(-c3ccc4c(ccn4CCO)c3)c2c1` was tested. Which Activity (Peritoneal macrophage) did it give?
The Activity was “Non-Toxic”.

For `O=C(Nc1ccc2[nH]nc(-c3ccc4c(ccn4CCO)c3)c2c1)c1ccccn1`, which Activity (Peritoneal macrophage) is on record?
Its Activity is “Non-Toxic”.

For `Nc1ccc2[nH]nc(-c3ccc4c(ccn4CCO)c3)c2c1`, which Activity (Peritoneal macrophage) is on record?
The Activity was “Non-Toxic”.

For `CC(=O)Nc1ccc2[nH]nc(-c3ccc4c(ccn4CCO)c3)c2c1`, which Activity (Peritoneal macrophage) is on record?
The Activity was “Non-Toxic”.

`O=C(Nc1ccc2[nH]nc(-c3ccc4c(ccn4CCO)c3)c2c1)c1ccc(Cl)cc1` was tested. Which Activity (Peritoneal macrophage) did it give?
The Activity was “Non-Toxic”.

What does the source list for `CCCn1c(-c2c[nH]c3ncccc23)nc2ccc(N3CCN(C)CC3)nc21`?
Activity (Mus musculus [1]): Active; Activity (Mus musculus [2]): Active

Which IC50 [3] does the source give for `O=C(Nc1ccc2[nH]nc(-c3ccc4c(ccn4CCO)c3)c2c1)c1c(Cl)cccc1Cl` here?
Its IC50 is 6.31 µM.

What about the IC50 [4] of the same compound?
Its IC50 is 0.73 µM.

What about the Activity (Peritoneal macrophage) of the same compound?
Its Activity is “Non-Toxic”.

How did the IC50 [3] turn out when `O=[N+]([O-])c1ccc2[nH]nc(-c3ccc4c(ccn4CCO)c3)c2c1` was run?
The IC50 was 6.99 µM.

And the IC50 [4]?
Its IC50 is 0.84 µM.

What about the Activity (Peritoneal macrophage) of the same compound?
The Activity was “Non-Toxic”.

Which Activity (Peritoneal macrophage) does the source give for `CCC(=O)Nc1ccc2[nH]nc(-c3ccc4c(ccn4CCO)c3)c2c1` here?
Its Activity is “Non-Toxic”.

How did the Activity (Peritoneal macrophage) turn out when `Cc1cccc(C(=O)Nc2ccc3[nH]nc(-c4ccc5c(ccn5CCO)c4)c3c2)c1` was run?
The Activity was “Non-Toxic”.

For `O=C(Nc1ccc2c(c1)c(-c1ccc3[nH]ccc3c1)nn2Cc1ccccc1)c1c(Cl)cccc1Cl`, which Activity (Peritoneal macrophage) is on record?
Its Activity is “Non-Toxic”.

With `O=C(CCCl)Nc1ccc2[nH]nc(-c3ccc4c(ccn4CCO)c3)c2c1` as the compound, how does the IC50 [3] read?
The IC50 was 3.47 µM.

What about the IC50 [4] of the same compound?
Its IC50 is 4.57 µM.

And the Activity (Peritoneal macrophage)?
Its Activity is “Non-Toxic”.
